Measured values reported in ChEMBL document CHEMBL4364272, “Discovery of a Lead Triphenylethanamine Cholesterol Ester Transfer Protein (CETP) Inhibitor” (ACS Med Chem Lett, 2019).
pIC50: −log10 of the molar value. Activity calls are given as the source filed them. The calls are words filed in the database; no cut-off is given here.

Assays:
[1] = Clearance in Balb/c mouse at 5 mg/kg, iv or 10 mg/kg, po administered via gavage measured upto 24 hrs by LC-MS/MS; format: ADME, organism-based; conditions: in vivo
In short: (§1)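 Single IV and oral doses: rat 1 mg/kg IV and 10 mg/kg PO; mouse 5 mg/kg IV and 10 mg/kg PO; monkey 1 mg/kg IV and 5 mg/kg PO. IV vehicle was 10% Cremophor/10% EtOH/80% H2O for rodents and 70% PEG-400/10% EtOH/20% H2O for monkey. Oral vehicle was 15% Miglyol 812/30% Capmul MCM/15% Triacetin/40% Cremophor RH40, or the Cremophor vehicle for rat. Vss, Cl, t1/2 and %F were derived.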

[2] = Half life in cynomolgus monkey at 1 mg/kg, iv or 5 mg/kg, po administered via gavage measured upto 24 hrs by LC-MS/MS; format: ADME, organism-based, Macaca fascicularis; conditions: in vivo; in short: as §1
CYP11B1 = assay: Effect on CYP11B1 gene expression in human NCI-H295R cells at 10 uM measured after 24 hrs relative to control; format: ADME, cell-based; conditions: read-out: FC
In short: (§2)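 H295R cells were incubated for 24 h with test agent at 10 μM or angiotensin-II at 0.1 μM. CYP11B1 and CYP11B2 mRNA levels were measured and expressed as fold of control.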

[3] = Oral bioavailability in cynomolgus monkey at 5 mg/kg administered via gavage measured upto 24 hrs by LC-MS/MS; format: ADME, organism-based, Macaca fascicularis; conditions: in vivo; in short: as §1
[4] = biological target: T1, Cholesteryl ester transfer protein (Homo sapiens, UniProt P11597); assay: Inhibition of human recombinant CETP assessed as reduction in [3H]CE/HDL transfer incubated for 4 hrs by scintillation proximity assay
T1 sequence (P11597 whole entry): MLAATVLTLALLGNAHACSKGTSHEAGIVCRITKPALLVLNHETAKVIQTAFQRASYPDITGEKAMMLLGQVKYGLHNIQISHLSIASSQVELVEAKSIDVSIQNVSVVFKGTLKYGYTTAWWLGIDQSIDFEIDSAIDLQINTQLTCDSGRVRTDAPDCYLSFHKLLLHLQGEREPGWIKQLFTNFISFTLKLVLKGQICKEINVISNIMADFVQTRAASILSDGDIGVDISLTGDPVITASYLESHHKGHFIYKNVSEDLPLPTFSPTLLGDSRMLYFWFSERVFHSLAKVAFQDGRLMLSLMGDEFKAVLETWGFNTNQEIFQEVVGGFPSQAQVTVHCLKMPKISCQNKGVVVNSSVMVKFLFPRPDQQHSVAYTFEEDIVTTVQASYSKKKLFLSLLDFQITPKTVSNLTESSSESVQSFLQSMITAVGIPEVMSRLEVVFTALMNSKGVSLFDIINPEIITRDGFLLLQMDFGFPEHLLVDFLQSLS
In short: (§3)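 CETP activity was measured by scintillation proximity assay and by human whole plasma assay. Each was run in duplicate at six concentrations, and the mean values were used to calculate IC50.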

[5] = Stability in mouse liver microsomes assessed as parent compound remaining at 50 uM preincubated for 5 to 7 mins followed by NADPH addition and measured 10 mins post-dose by LC-MS/MS; format: ADME, Microsome; conditions: read-out: Stability
[6] = Half life in Balb/c mouse at 5 mg/kg, iv or 10 mg/kg, po administered via gavage measured upto 24 hrs by LC-MS/MS; format: ADME, organism-based; conditions: in vivo; in short: as §1
[7] = Volume of distribution at steady state in cynomolgus monkey at 1 mg/kg, iv or 5 mg/kg, po administered via gavage measured upto 24 hrs by LC-MS/MS; format: ADME, organism-based, Macaca fascicularis; conditions: in vivo, read-out: Vdss; in short: as §1
[8] = Volume of distribution at steady state in Sprague-Dawley rat at 1 mg/kg, iv or 10 mg/kg, po administered via gavage measured upto 24 hrs by LC-MS/MS; format: ADME, organism-based; conditions: in vivo, read-out: Vdss; in short: as §1
[9] = Volume of distribution at steady state in Balb/c mouse at 5 mg/kg, iv or 10 mg/kg, po administered via gavage measured upto 24 hrs by LC-MS/MS; format: ADME, organism-based; conditions: in vivo, read-out: Vdss; in short: as §1
[10] = Oral bioavailability in Balb/c mouse at 10 mg/kg measured upto 24 hrs by LC-MS/MS; format: ADME, organism-based; conditions: in vivo; in short: as §1
[11] = Cmax in telemetered rat at 2.5 mg/kg administered as iv infusion for 5 mins followed by 7.5 mg/kg, iv infusion for 55 mins; format: ADME, organism-based; set-up: dose 2.5 mg/kg, route intravenous; conditions: in vivo
In short: (§4)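 Rats were telemetered and given a total of 10 mg/kg IV: 2.5 mg/kg infused over 5 min, then 7.5 mg/kg infused over 55 min (n = 7). Mean, systolic and diastolic BP, heart rate and locomotor activity were monitored, and the observed Cmax was recorded.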

Hamster = assay: In vivo inhibition of CETP in hamster assessed as increase in HDL cholesterol at 10 mg/kg, po qd administered for 7 days measured 6 hrs post-dose on every other day by FPLC analysis relative to control; format: functional; conditions: Cricetinae
In short: (§5)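 Hamsters received 10 mg/kg. Plasma cholesterol profiles were resolved by FPLC to give HDL cholesterol change, and plasma exposure was measured.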

[12] = Stability in human liver microsomes assessed as parent compound remaining at 50 uM preincubated for 5 to 7 mins followed by NADPH addition and measured 10 mins post-dose by LC-MS/MS; format: ADME, Microsome; conditions: read-out: Stability
[13] = biological target: Voltage-gated inwardly rectifying potassium channel KCNH2 (Homo sapiens, UniProt Q12809); assay: Inhibition of human ERG expressed in HEK293 cells by flux assay
Voltage-gated inwardly rectifying potassium channel KCNH2, sequence (Q12809 whole entry, the tested form may be a part): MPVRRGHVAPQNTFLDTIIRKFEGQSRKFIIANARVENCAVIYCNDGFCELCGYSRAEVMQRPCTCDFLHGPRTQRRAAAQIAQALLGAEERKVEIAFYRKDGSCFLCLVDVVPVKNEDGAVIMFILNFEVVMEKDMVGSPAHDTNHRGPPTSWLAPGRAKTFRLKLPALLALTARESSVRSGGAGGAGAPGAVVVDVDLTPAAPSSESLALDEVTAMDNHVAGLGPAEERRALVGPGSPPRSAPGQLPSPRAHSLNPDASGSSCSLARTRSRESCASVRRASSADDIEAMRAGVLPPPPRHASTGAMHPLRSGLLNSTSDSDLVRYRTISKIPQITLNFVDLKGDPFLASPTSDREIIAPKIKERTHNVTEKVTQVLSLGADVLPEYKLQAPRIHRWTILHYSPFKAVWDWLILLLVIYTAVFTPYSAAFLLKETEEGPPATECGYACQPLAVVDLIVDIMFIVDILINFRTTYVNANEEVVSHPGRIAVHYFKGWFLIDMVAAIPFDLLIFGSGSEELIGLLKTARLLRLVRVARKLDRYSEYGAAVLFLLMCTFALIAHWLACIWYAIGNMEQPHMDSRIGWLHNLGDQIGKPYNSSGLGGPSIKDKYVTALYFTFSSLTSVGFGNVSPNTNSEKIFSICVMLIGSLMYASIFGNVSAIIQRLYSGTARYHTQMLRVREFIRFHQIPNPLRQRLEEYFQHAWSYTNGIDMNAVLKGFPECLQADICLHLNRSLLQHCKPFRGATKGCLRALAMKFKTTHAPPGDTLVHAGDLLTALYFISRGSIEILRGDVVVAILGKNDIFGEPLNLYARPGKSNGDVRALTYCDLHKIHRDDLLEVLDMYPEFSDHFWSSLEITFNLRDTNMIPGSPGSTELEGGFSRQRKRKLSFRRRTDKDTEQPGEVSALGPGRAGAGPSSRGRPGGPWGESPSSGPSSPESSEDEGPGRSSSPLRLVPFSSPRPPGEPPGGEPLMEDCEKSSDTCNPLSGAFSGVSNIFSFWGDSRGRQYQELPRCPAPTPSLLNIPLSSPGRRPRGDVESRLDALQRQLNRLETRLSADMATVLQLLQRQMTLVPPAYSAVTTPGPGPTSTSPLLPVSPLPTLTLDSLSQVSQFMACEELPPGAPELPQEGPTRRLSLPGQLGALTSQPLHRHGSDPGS

[14] = Toxicity in telemetered rat assessed as effect on locomotor activity at 2.5 mg/kg administered as iv infusion for 5 mins followed by 7.5 mg/kg, iv infusion for 55 mins; format: organism-based; conditions: in vivo; in short: as §4
[15] = Cardiac toxicity in telemetered rat assessed as change in heart rate at 2.5 mg/kg administered as iv infusion for 5 mins followed by 7.5 mg/kg, iv infusion for 55 mins; format: organism-based; conditions: in vivo; in short: as §4
[16] = Half life in Sprague-Dawley rat at 1 mg/kg, iv or 10 mg/kg, po administered via gavage measured upto 24 hrs by LC-MS/MS; format: ADME, organism-based; conditions: in vivo; in short: as §1
[17] = biological target: T1, Cholesteryl ester transfer protein; assay: Inhibition of CETP in human whole plasma assessed as reduction in [3H]-CE/HDL transfer incubated for 2.5 hrs by topcount scintillation counting assay; format: cell-free; in short: as §3
[18] = Plasma concentration in hamster at 10 mg/kg, po qd administered for 7 days; format: ADME, organism-based; conditions: cricetinae; in short: as §5
[19] = biological target: T2, Cholesteryl ester transfer protein (Homo sapiens) (UniProt P11597); assay: Potency index, ratio of torcetrapib IC50 to test compound IC50 for inhibition of CETP in human whole plasma; format: cell-free
T2 sequence (whole entry): T1 sequence (P11597 whole entry)

[20] = Clearance in Sprague-Dawley rat at 1 mg/kg, iv or 10 mg/kg, po administered via gavage measured upto 24 hrs by LC-MS/MS; format: ADME, organism-based; conditions: in vivo; in short: as §1
[21] = Clearance in cynomolgus monkey at 1 mg/kg, iv or 5 mg/kg, po administered via gavage measured upto 24 hrs by LC-MS/MS; format: ADME, organism-based, Macaca fascicularis; conditions: in vivo; in short: as §1
[22] = Cardiac toxicity in telemetered rat assessed as change in diastolic blood pressure at 2.5 mg/kg administered as iv infusion for 5 mins followed by 7.5 mg/kg, iv infusion for 55 mins; format: organism-based; conditions: in vivo; in short: as §4
[23] = Cardiac toxicity in telemetered rat assessed as change in systolic blood pressure at 2.5 mg/kg administered as iv infusion for 5 mins followed by 7.5 mg/kg, iv infusion for 55 mins; format: organism-based; conditions: in vivo; in short: as §4
CYP11B2 = assay: Effect on CYP11B2 gene expression in human NCI-H295R cells at 10 uM measured after 24 hrs relative to control; format: ADME, cell-based; conditions: read-out: FC; in short: as §2
Mus musculus = assay: In vivo inhibition of CETP in hCETP/apoB-100 dual transgenic mouse assessed as reduction in [3H]-CE transfer at 0.5 mg/kg, po administered via gavage measured after 2 to 8 hrs by radioactivity based assay; format: functional, organism-based
[24] = Oral bioavailability in Sprague-Dawley rat at 10 mg/kg administered via gavage measured upto 24 hrs by LC-MS/MS; format: ADME, organism-based; conditions: in vivo; in short: as §1

NC(C(=O)N[C@@](Cc1ccccc1)(c1cc(F)cc(OC(F)(F)C(F)F)c1)c1ccc(F)c(OC2CC2)c1)C(O)(C(F)(F)F)C(F)(F)F (stereo partly drawn)
clearance [1]: 1.9 mL/min/kg | half-life [2]: 69 h | fold induction at 24 h, 10 µM (CYP11B1): 1.3 | bioavailability [3]: 27% | pIC50 [4]: 8.70 | remaining at 10 min, 50 µM [5]: 100% | half-life [6]: 5 h | Vd [7]: 3.7 L/kg | Vd [8]: 1.5 L/kg | Vd [9]: 0.4 L/kg | bioavailability [10]: 18% | Cmax [11]: 23.5 µM | inhibition in vivo at 10 mg/kg (Hamster): 32% | remaining at 10 min, 50 µM [12]: 100% | pIC50 [13]: < 4.10 | Activity [14]: Non-Toxic | Activity [15]: Non-Toxic | half-life [16]: 25 h | pIC50 [17]: 7.21 | concentration at 168 h [18]: 0.9 µM | Ratio IC50 [19]: 2 | clearance [20]: 2.9 mL/min/kg | clearance [21]: 0.7 mL/min/kg | Activity [22]: Non-Toxic | Activity [23]: Non-Toxic | fold induction at 24 h, 10 µM (CYP11B2): 0.9 to 2.1 | inhibition (Mus musculus): Active | bioavailability [24]: 39%
